# Experimental data as given in ChEMBL document CHEMBL3585293, “Design, antiviral and cytostatic properties of isoxazolidine-containing amonafide analogues” (Bioorg Med Chem, 2015).
# pEC50, pIC50: −log10 of the molar value.
# System: L1210
# Experiment: Cytotoxicity against mouse L1210 cells assessed as inhibition of cell proliferation
# Type: functional, cell-based
# Settings: not given
row,SMILES,pIC50
1,CCCCN1C(=O)c2cccc3cc(NC(=O)[C@@H]4C[C@@H](P(=O)(OCC)OCC)N(C)O4)cc(c23)C1=O (racemic),4.07
2,CCCCN1C(=O)c2cccc3cc(NC(=O)[C@H]4C[C@@H](P(=O)(OCC)OCC)N(C)O4)cc(c23)C1=O (racemic),4.55
3,CCCN1C(=O)c2cccc3cc(NC(=O)[C@@H]4C[C@@H](P(=O)(OCC)OCC)N(C)O4)cc(c23)C1=O (racemic),4.39

# System: Cytomegalovirus
# Experiment: Antiviral activity against Cytomegalovirus AD-169 infected in HEL cells assessed as reduction of virus-induced cytopathogenicity
# Type: functional, organism-based
# Settings: Human betaherpesvirus 5, AD-169, HEL
row,SMILES,pEC50
1,CCCCN1C(=O)c2cccc3cc(NC(=O)[C@@H]4C[C@@H](P(=O)(OCC)OCC)N(C)O4)cc(c23)C1=O (racemic),< 4.70
2,CCCCN1C(=O)c2cccc3cc(NC(=O)[C@H]4C[C@@H](P(=O)(OCC)OCC)N(C)O4)cc(c23)C1=O (racemic),< 4.70
3,CCCN1C(=O)c2cccc3cc(NC(=O)[C@@H]4C[C@@H](P(=O)(OCC)OCC)N(C)O4)cc(c23)C1=O (racemic),< 4.70

# System: Human alphaherpesvirus 3
# Experiment: Antiviral activity against Varicella-zoster virus expressing thymidine kinase infected in HEL cells assessed as reduction of virus-induced plaque formation
# Type: functional, organism-based
# Settings: Human alphaherpesvirus 3, HEL
# How it was run: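 Plaque-reduction assay in HEL cells. TK+ VZV strains were Oka and YS; TK- strains were 07-1 and YS-R. Virus input was 100 PFU, with graded compound concentrations. Plaques were counted once formation was complete in untreated infected controls. […] Two independent experiments were run.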
row,SMILES,pEC50
1,CCCCN1C(=O)c2cccc3cc(NC(=O)[C@@H]4C[C@@H](P(=O)(OCC)OCC)N(C)O4)cc(c23)C1=O (racemic),4.55
2,CCCCN1C(=O)c2cccc3cc(NC(=O)[C@H]4C[C@@H](P(=O)(OCC)OCC)N(C)O4)cc(c23)C1=O (racemic),4.70
3,CCCN1C(=O)c2cccc3cc(NC(=O)[C@@H]4C[C@@H](P(=O)(OCC)OCC)N(C)O4)cc(c23)C1=O (racemic),4.55

# System: CCRF-CEM
# Experiment: Cytotoxicity against human CEM cells assessed as inhibition of cell proliferation
# Type: functional, cell-based
# Settings: not given
row,SMILES,pIC50
1,CCCCN1C(=O)c2cccc3cc(NC(=O)[C@@H]4C[C@@H](P(=O)(OCC)OCC)N(C)O4)cc(c23)C1=O (racemic),4.60
2,CCCCN1C(=O)c2cccc3cc(NC(=O)[C@H]4C[C@@H](P(=O)(OCC)OCC)N(C)O4)cc(c23)C1=O (racemic),4.72
3,CCCN1C(=O)c2cccc3cc(NC(=O)[C@@H]4C[C@@H](P(=O)(OCC)OCC)N(C)O4)cc(c23)C1=O (racemic),4.55

# System: HeLa
# Experiment: Cytotoxicity against human HeLa cells assessed as inhibition of cell proliferation
# Type: functional, cell-based
# Settings: not given
row,SMILES,pIC50
1,CCCCN1C(=O)c2cccc3cc(NC(=O)[C@@H]4C[C@@H](P(=O)(OCC)OCC)N(C)O4)cc(c23)C1=O (racemic),4.11
2,CCCN1C(=O)c2cccc3cc(NC(=O)[C@@H]4C[C@@H](P(=O)(OCC)OCC)N(C)O4)cc(c23)C1=O (racemic),4.13

# System: not listed separately
# Experiment: Cytotoxicity against HEL cells assessed as alternation of cell morphology by microscopic analysis
# Type: cell-based
# Settings: human
row,SMILES,MCC [µM]
1,CCCCN1C(=O)c2cccc3cc(NC(=O)[C@@H]4C[C@@H](P(=O)(OCC)OCC)N(C)O4)cc(c23)C1=O (racemic),≥ 100
2,CCCCN1C(=O)c2cccc3cc(NC(=O)[C@H]4C[C@@H](P(=O)(OCC)OCC)N(C)O4)cc(c23)C1=O (racemic),≥ 100
3,CCCN1C(=O)c2cccc3cc(NC(=O)[C@@H]4C[C@@H](P(=O)(OCC)OCC)N(C)O4)cc(c23)C1=O (racemic),> 100

# System: MDCK
# Experiment: Cytotoxicity against MDCK cells assessed cell viability by MTS assay
# Type: cell-based, Canis lupus familiaris
# Settings: dog
# How it was run: (§1)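 Cells were exposed to a range of compound concentrations. Viability was measured by the colorimetric formazan-based MTS assay.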
row,SMILES,CC50 [µM]
1,CCCCN1C(=O)c2cccc3cc(NC(=O)[C@@H]4C[C@@H](P(=O)(OCC)OCC)N(C)O4)cc(c23)C1=O (racemic),> 100
2,CCCN1C(=O)c2cccc3cc(NC(=O)[C@@H]4C[C@@H](P(=O)(OCC)OCC)N(C)O4)cc(c23)C1=O (racemic),46.2

# System: not listed separately
# Experiment: Cytotoxicity against CRFK cells assessed cell viability by MTS assay
# Type: cell-based, Felis catus
# Settings: cat
# How it was run: as §1
row,SMILES,CC50 [µM]
1,CCCCN1C(=O)c2cccc3cc(NC(=O)[C@@H]4C[C@@H](P(=O)(OCC)OCC)N(C)O4)cc(c23)C1=O (racemic),> 100

# System: Cytomegalovirus
# Experiment: Antiviral activity against Cytomegalovirus Davis infected in HEL cells assessed as reduction of virus-induced cytopathogenicity
# Type: functional, organism-based
# Settings: Human betaherpesvirus 5, Davis
row,SMILES,pEC50
1,CCCCN1C(=O)c2cccc3cc(NC(=O)[C@@H]4C[C@@H](P(=O)(OCC)OCC)N(C)O4)cc(c23)C1=O (racemic),< 4.70
2,CCCCN1C(=O)c2cccc3cc(NC(=O)[C@H]4C[C@@H](P(=O)(OCC)OCC)N(C)O4)cc(c23)C1=O (racemic),< 4.70
3,CCCN1C(=O)c2cccc3cc(NC(=O)[C@@H]4C[C@@H](P(=O)(OCC)OCC)N(C)O4)cc(c23)C1=O (racemic),4.35

# System: Human alphaherpesvirus 3
# Experiment: Antiviral activity against thymidine kinase-deficient Varicella-zoster virus infected in HEL cells assessed as reduction of virus-induced plaque formation
# Type: functional, organism-based
# Settings: Human alphaherpesvirus 3, HEL
# How it was run: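 Plaque-reduction assay in HEL cells. TK+ VZV strains were Oka and YS; TK- strains were 07-1 and YS-R. Virus input was 100 PFU, with graded compound concentrations. Plaques were counted once formation was complete in untreated infected controls. Two independent experiments were run.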
row,SMILES,pEC50
1,CCCCN1C(=O)c2cccc3cc(NC(=O)[C@@H]4C[C@@H](P(=O)(OCC)OCC)N(C)O4)cc(c23)C1=O (racemic),4.40
2,CCCCN1C(=O)c2cccc3cc(NC(=O)[C@H]4C[C@@H](P(=O)(OCC)OCC)N(C)O4)cc(c23)C1=O (racemic),4.42
3,CCCN1C(=O)c2cccc3cc(NC(=O)[C@@H]4C[C@@H](P(=O)(OCC)OCC)N(C)O4)cc(c23)C1=O (racemic),4.40
